# Sampled rows, rich in hits. Any-hit rate of the full collection: about 1.6%.
# FLuc act counter – affects firefly luciferase, flagging false hits in luciferase stimulation screens | P08659 | ATPlite luciferase biochemical, luminescence, 10 min; 0 = ATP-free wells, 1 = DMSO control | activation factor at 10 µM | 200,000 tested, under 10 active | AID 1027;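 active means luciferase activation factor, scaled between plate controls, of at least 2 with compound at 10 µM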
# Target sequence (P08659 whole entry, looked up): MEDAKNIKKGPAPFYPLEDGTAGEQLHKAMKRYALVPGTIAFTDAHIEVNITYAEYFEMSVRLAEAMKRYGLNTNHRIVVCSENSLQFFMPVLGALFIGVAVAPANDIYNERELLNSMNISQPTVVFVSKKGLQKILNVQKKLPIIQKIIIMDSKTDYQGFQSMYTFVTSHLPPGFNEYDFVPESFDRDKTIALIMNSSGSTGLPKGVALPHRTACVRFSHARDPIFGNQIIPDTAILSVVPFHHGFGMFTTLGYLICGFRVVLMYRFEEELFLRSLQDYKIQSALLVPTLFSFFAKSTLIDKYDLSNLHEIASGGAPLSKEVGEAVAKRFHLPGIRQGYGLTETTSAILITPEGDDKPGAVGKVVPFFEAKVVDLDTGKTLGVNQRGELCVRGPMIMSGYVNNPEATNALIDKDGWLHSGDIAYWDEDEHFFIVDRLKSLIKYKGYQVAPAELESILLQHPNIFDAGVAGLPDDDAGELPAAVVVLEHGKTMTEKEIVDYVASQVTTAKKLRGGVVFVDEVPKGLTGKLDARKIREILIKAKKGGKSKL
#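 System: Luciferase/luciferin detection reagent, cell-free biochemical luciferase assay | Medium: PBS buffer for ATP | Dosing: Test compounds dosed from 2 mM stocks in 100% DMSO | Timing: 10 min at ambient temperature | Signal: Luminescence measurement of luciferase light output | Evaluation: Luciferase activation, seen as luminescence increase over controls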
# FLuc inh counter – counter-screen for luciferase assay inhibitors: firefly luciferase inhibition; actives 1.5% (n = 200,000); AID 1006; P08659; inhibition, % at 10 µM; ATPLite firefly luciferase biochemical luminescence, 10 min;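 active means inhibition above about 50% when tested at 10 µM, limit read from the data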
# C8 TRAIL sens – sensitizes caspase-8 expressing cells to TRAIL | AID 624354 | NB7+C8 cells + TRAIL, ATPlite viability luminescence | actives 1% (n = 360,000) | inhibition (viability loss, TRAIL sensitization), % at 10 µM;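 active means compounds causing at least 50% loss of cell viability in the single-dose screen, relative to plate controls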
# PPC-1+TRAIL kill – kills PPC-1 cancer cells in the presence of TRAIL | PPC-1 cells + TRAIL, ATPLite viability luminescence | cell killing (% activity), % at 4 µM or 5 µM | actives 0.41% (n = 220,000);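 active means cell killing above 50% in the first pass at 4 µM, then a duplicate retest at 5 µM averaging 50% or more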;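 further: plate controls were cells with TRAIL plus DMSO for no effect and medium-only wells lacking cells for full effect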
# Active calls of the source: *; / = not tested or not shown.
SMILES,FLuc act counter,FLuc inh counter,C8 TRAIL sens,PPC-1+TRAIL kill
CN[C@H](C)C(=O)NC[C@H]1O[C@@H](n2cnc3c(N)ncnc32)[C@H](O)[C@@H]1O,/,/,6.5,/
O=C(NCCc1ccccc1)c1ccc([N+](=O)[O-])cc1,0.3,66.0*,39.5,11.9
Oc1c(C=Nc2cccc3cccnc23)sc2ccccc12,0.2,82.0*,/,3.1
CCOC(=O)c1c(C)sc2c1N(C(=O)CCl)c1cc(Cl)ccc1S2,1.1,-6.1,55.0*,4.6
COC(=O)c1ccc(N/C=C\C(=O)c2ccc3c(c2)OCO3)cc1,0.8,16.3,19.6,29.7
CCC(=O)Nc1cccc(NC(=O)c2cc3ccccc3o2)c1,0.5,53.6*,22.3,25.3
Cc1ccc(NC(=S)c2ccc(N(C)C)cc2)cc1,0.4,57.6*,38.6,8.8
COc1ccc(O)c(/C=C(\C#N)C(=O)Nc2cccnc2)c1,0.4,63.3*,-10.8,10.3
COc1ccccc1C(=O)COC(=O)c1cc(=O)[nH]c2ccccc12,/,/,3.8,/
COc1ccc(N=Nc2ccc(N)nc2N)cc1,/,/,-0.2,14.2
Cc1ccn2c(NC(=O)c3ccccc3)c(-c3ccccc3)nc2c1,/,/,-9.5,/
Cc1cccc(NC(=S)NC(=O)c2oc3ccccc3c2C)n1,/,/,64.0*,/
Cn1cccc1C(=O)NC(=O)COC(=O)C12CC3CC(CC(O)(C3)C1)C2,0.4,57.3*,2.0,-11.4
O=C(NCc1nc2ccccc2[nH]1)C1=C[C@H](c2ccc(C(F)(F)F)cc2)C[C@H](OCCCCO)O1,/,/,-4.0,/
CCC(=O)Nc1ccc(C(=O)Cn2ncc(Cl)c(Cl)c2=O)cc1,/,/,93.6*,11.4
C/C(=N\NC(=O)c1cc(O)ccc1O)c1cccc(NC(=O)c2ccc(Cl)cc2)c1,/,/,57.8*,/
Nc1cccc(O)c1,/,/,-11.2,/
CC1C(=O)Nc2ccccc2N1C(=O)c1ccc(F)cc1 (configuration not stated),/,/,-28.1,/
CCOc1ccc(N=Cc2c(O)c3ccccc3oc2=O)cc1,0.2,78.0*,-5.4,9.6
COc1ccc(NC(=O)c2ccc3c(c2)OCCO3)cc1OC,/,/,52.2*,/
COc1ccc(Cl)cc1C(=O)O/N=C(\N)c1ccccn1,/,/,14.3,/
O=c1[nH]c(=S)[nH]c2c1C(c1ccc(Cl)cc1)OC(CCc1ccccc1)C2 (configuration not stated),/,/,2.9,/
C[C@@H]1CN([C@@H](C)CO)C(=O)c2cc(Br)cnc2O[C@H]1CN(C)C(=O)Nc1ccc(F)cc1,/,/,-1.1,/
COc1cccc(-c2cc(C(=O)N3CCCCCC3)no2)c1,0.4,62.0*,-7.8,31.6
Cc1nn(Cc2c(Cl)cccc2Cl)c(C)c1NC(=O)c1cn(-c2ccccc2)nc1-c1ccccc1,1,-2.4,75.9*,29.8
SMILES,FLuc act counter,FLuc inh counter,C8 TRAIL sens,PPC-1+TRAIL kill
Cc1cc(/C=N/NC(=O)c2ccncc2)c(C)n1-c1ccccc1,0.3,69.7*,14.4,20.4
C=CCOC(=O)c1sc(NC(=O)c2ccco2)nc1C,0.4,57.6*,50.3*,47.9
COC(=O)N/N=C/c1cc(C)n(-c2ccccc2)c1C,0.5,52.3*,9.3,9.1
CCCCc1nnc2c(N(C)S(=O)(=O)c3ccccc3)nc3ccccc3n12,/,/,-0.6,-13.5
COc1ccc(C2CC(c3c(O)cc(C)oc3=O)=NCCS2)c(OC)c1 (configuration not stated),0.6,37.5,77.7*,19.9
CCCC(=O)Nc1ccccc1NC(=O)c1ccc(OCC)cc1,1,1.3,-1.7,12.5
CCCCNC(=O)c1cn(C)c2ccc(S(=O)(=O)N3CC(C)CC(C)C3)cc2c1=O (configuration not stated),/,/,56.5*,/
CCCC(=O)OCCNc1cc(Sc2nccn2C)c2nonc2c1[N+](=O)[O-],1.1,-7.1,57.1*,13.4
Cc1nnc(NC(=O)c2cc3ccccc3o2)s1,/,/,42.3,/
COc1cc(C(=O)Nc2ccc3c(c2)OCCO3)ccc1OC(C)C,0.6,41.3,15.6,29.1
CCn1c(C)nc2cc(C(=O)OC)ccc21,1,-0.3,0.4,/
Nc1c2ccccc2nc2ccccc12,/,/,63.9*,28.6
Cc1cccc(/C(N)=N/OC(=O)Cc2ccccc2)c1,0.9,12.0,2.1,12.7
Cc1occc1-c1nnc(SCC(=O)Nc2ccccn2)o1,1.1,-7.8,4.9,34.2
Cc1ccc(S(=O)(=O)N2CCN(C(=O)N3CCOCC3)C2C(C)C)cc1 (configuration not stated),1.1,-5.4,1.1,-6.7
Cc1cccc(NC(=S)NC(=O)c2ccc(-c3ccccc3)cc2)n1,/,/,59.4*,/
CSc1ccc(CN2CCC2(C)C(=O)NC2CCN(Cc3ccccc3)CC2)cc1 (configuration not stated),/,/,7.3,/
CCOC(=O)C1=CN(Cc2cccc(F)c2)S(=O)(=O)N(CC)C1c1ccc(C(F)(F)F)cc1 (configuration not stated),/,/,12.4,/
COC(=O)Cc1ccc2sc(-c3ccccc3)nc2c1,0.2,83.0*,62.5*,44.5
O=C(Nc1cnn(C23CC4CC(CC(C4)C2)C3)c1)c1cnn2c(C(F)(F)F)cc(-c3ccco3)nc12,1.1,-7.5,64.2*,4.9
O=C(Nc1cc(S(=O)(=O)N2CCOCC2)ccc1N1CCOCC1)c1ccc([N+](=O)[O-])s1,/,/,53.1*,/
O=C(Nc1ccccc1)Nc1ccc2ocnc2c1,0.4,60.9*,24.7,31.7
Cc1ccc(-c2cc(C(=O)N3CCCc4ccccc43)no2)cc1,0.4,57.6*,31.7,10.8
Cc1csc(NC(=O)CCC(=O)N(CC(=O)NC2CCCC2)Cc2ccccc2)n1,/,/,2.3,/
COc1ccc(N2CC(C(=O)Nc3nc4ccc(S(C)(=O)=O)cc4s3)CC2=O)cc1 (configuration not stated),/,/,-4.4,/
SMILES,FLuc act counter,FLuc inh counter,C8 TRAIL sens,PPC-1+TRAIL kill
Cc1cc(=O)[nH]c(SCC(=O)NC2CCCCCC2)n1,/,/,-2.7,/
Cc1cc(C(=O)N/N=C/c2ccc(O)c(O)c2O)c(C)n1-c1ccccc1,0.3,70.1*,36.2,24.2
C(=C\c1ccccc1)/CN1CCN(C(c2cccc3ccccc23)c2nnnn2-c2ccc3c(c2)OCCO3)CC1 (configuration not stated),/,/,3.8,/
Cc1nn(-c2ccccc2)c(Cl)c1CN(C(=O)CCl)c1cccc2ccccc12,1.1,-6.5,96.9*,-2.9
Cc1ccc(OCCCC(=O)NNC(=O)c2ccccn2)cc1,/,/,7.6,/
Oc1ccc(-c2nnc(SCC3CCCCC3)o2)cc1,0.7,30.0,72.5*,15.1
O=S(=O)(c1cccc(-c2cn3cc(Cl)ccc3n2)c1)N1CCOCC1,1,-0.9,4.8,10.0
Oc1ccc(Br)cc1/C=N/NC(=S)NCCc1ccccc1,/,/,15.3,/
COc1ccc(Cn2c(/C=C/c3ccccc3)nc3ccccc32)cc1,0.5,50.2*,47.5,26.5
Brc1ccc2nc(-c3c[nH]c4ccccc34)cn2c1,0.4,58.2*,37.1,11.9
Cc1ccc(C(=O)NNC(=S)Nc2cccc3ccccc23)s1,0.4,57.5*,7.2,28.7
COCCn1c(C)cc(C(=O)COC(=O)c2ccc(Br)o2)c1C,0.2,80.0*,0.6,5.9
O=C(/C=C/c1ccccc1Br)c1ccc2c(c1)OCO2,/,/,-18.2,/
O=C1CN(c2nc(-c3cccnc3)nc3sc4c(c23)CCCC4)CCN1,1,2.9,19.4,14.1
Cc1ccc2nc(-c3ccc(NC(=O)C(C)N4C(=O)c5ccccc5C4=O)cc3)sc2c1 (configuration not stated),0.9,6.7,17.1,-0.4
